Key:
[1] = target: Sigma non-opioid intracellular receptor 1 (Cavia porcellus, UniProt Q60492); experiment: Displacement of [3H](+)-pentazocine from sigma 1 receptor in guinea pig brain membranes; assay type: cell membranes, Membrane
Sigma 2 receptor = experiment: Displacement of [3H]DTG from sigma 2 receptor in rat liver membranes; assay type: cell membranes, Membrane
[2] = target: T1, 3-beta-hydroxysteroid-Delta(8),Delta(7)-isomerase (Cavia porcellus, UniProt Q60490); experiment: Displacement of [3H](+/-)-emopamil from delta8-delta7 sterol isomerase (SI) site in guinea pig liver membranes; assay type: cell membranes, Membrane
T1 sequence (Q60490 whole entry): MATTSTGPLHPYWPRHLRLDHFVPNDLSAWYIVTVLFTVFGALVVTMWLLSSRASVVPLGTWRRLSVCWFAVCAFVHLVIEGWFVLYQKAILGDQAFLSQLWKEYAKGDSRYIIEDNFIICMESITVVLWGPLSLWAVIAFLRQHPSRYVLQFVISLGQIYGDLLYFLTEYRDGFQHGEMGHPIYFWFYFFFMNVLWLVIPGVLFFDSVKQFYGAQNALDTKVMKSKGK
How it was run: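 Guinea pig liver membranes with (±)-[3H]emopamil; (±)-ifenprodil defined nonspecific binding. IC50 from six to nine concentrations, two or three duplicate experiments; Ki by nonlinear curve fitting.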

[3] = target: Sigma non-opioid intracellular receptor 1 (Cavia porcellus) (UniProt Q60492); experiment: […] rat sigma 2 receptor over guinea pig sigma 1 receptor
Cavia porcellus = species: Cavia porcellus; experiment: Selectivity for guinea pig delta8-delta7 sterol isomerase (SI) site over guinea pig sigma 1 receptor
[4] = target: Sigma non-opioid intracellular receptor 1 (Rattus norvegicus) (UniProt Q9R0C9); experiment: Percentage inhibition of rat C6 glioma cell proliferation mediated by sigma 1 receptor at 50 uM
Chain of Sigma non-opioid intracellular receptor 1 (Rattus norvegicus) (Q9R0C9 whole entry): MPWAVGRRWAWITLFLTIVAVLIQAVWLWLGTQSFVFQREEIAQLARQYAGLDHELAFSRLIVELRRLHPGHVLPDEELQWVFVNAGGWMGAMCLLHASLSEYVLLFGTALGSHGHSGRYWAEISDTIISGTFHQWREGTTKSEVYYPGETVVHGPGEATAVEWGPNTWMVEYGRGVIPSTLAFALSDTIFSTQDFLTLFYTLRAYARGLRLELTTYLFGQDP

Chain of Sigma non-opioid intracellular receptor 1 (Cavia porcellus) (Q60492 whole entry): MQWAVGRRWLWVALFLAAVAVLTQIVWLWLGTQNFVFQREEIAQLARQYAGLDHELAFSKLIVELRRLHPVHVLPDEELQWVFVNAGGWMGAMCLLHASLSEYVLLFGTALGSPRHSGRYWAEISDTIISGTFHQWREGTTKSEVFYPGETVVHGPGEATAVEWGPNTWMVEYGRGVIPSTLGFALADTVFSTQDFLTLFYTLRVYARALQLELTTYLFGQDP
Chain of Sigma non-opioid intracellular receptor 1 (Q60492 whole entry): as above

Compound COc1ccc2c(CCCCN3CCCCC3(C)C)cccc2c1 has a Ki [1] of 22.2 nM, a Ki (Sigma 2 receptor) of 28.6 nM and a Ki [2] of 11.7 nM. The Ratio Ki [3] was 1.3 and the Ratio Ki (Cavia porcellus) was 0.5.

COc1ccc2c(CCCN3CCCC(C)(C)C3)cccc2c1 was tested, and the Ki [1] was 0.35 nM, the Ki (Sigma 2 receptor) was 238 nM and the Ki [2] was 8.71 nM. The Ratio Ki [3] was 680 and the Ratio Ki (Cavia porcellus) was 25.

Work on COc1ccc2c(CCCN3CCC(C)CC3)cccc2c1 yielded a Ki [1] of 1.5 nM, a Ki (Sigma 2 receptor) of 38.9 nM and a Ki [2] of 19.5 nM. For the same compound, the Ratio Ki [3] was 26 and the Ratio Ki (Cavia porcellus) was 13.

For COc1ccc2c(CCCCN3CCCC[C@H]3C)cccc2c1, the Ki [1] was 1.43 nM, the Ki (Sigma 2 receptor) was 49.2 nM and the Ki [2] was 6.44 nM. It also gave a Ratio Ki [3] of 34 and a Ratio Ki (Cavia porcellus) of 4.5.

COc1ccc2c(c1)CCCC2CCCCN1CCC(C)CC1 (configuration not stated) gave a Ki [1] of 0.42 nM, a Ki (Sigma 2 receptor) of 36.3 nM and a Ki [2] of 5.55 nM. It also gave a Ratio Ki [3] of 86, a Ratio Ki (Cavia porcellus) of 13 and an inhibition [4] of 53%.

Compound COc1ccc2c(CCCCN3CCC[C@@H](C)C3)cccc2c1 has a Ki [1] of 0.24 nM, a Ki (Sigma 2 receptor) of 64 nM and a Ki [2] of 14.6 nM. It also gave a Ratio Ki [3] of 266 and a Ratio Ki (Cavia porcellus) of 61.

CC(C(O)c1ccc(O)cc1)N1CCC(Cc2ccccc2)CC1 (racemic) [IFENPRODIL] gave a Ki [2] of 4.7 nM.

Work on COc1ccc2c(CCCN3CCCC[C@H]3C)cccc2c1 yielded a Ki [1] of 1.83 nM, a Ki (Sigma 2 receptor) of 86.2 nM and a Ki [2] of 11.1 nM. It also gave a Ratio Ki [3] of 47 and a Ratio Ki (Cavia porcellus) of 6.1.

Work on COc1ccc2c(c1)CCCC2CCCN1CCCCC1(C)C (configuration not stated) yielded a Ki [1] of 178 nM, a Ki (Sigma 2 receptor) of 115 nM and a Ki [2] of 16.4 nM. The Ratio Ki [3] was 0.6 and the Ratio Ki (Cavia porcellus) was 0.1.

In the case of O=C(Cc1ccc(Cl)c(Cl)c1)OCCN1CCCC1, the inhibition [4] is reported as 25%.

COc1ccc2c(CCCCN3CCC[C@H](C)C3)cccc2c1 gave a Ki [1] of 0.66 nM, a Ki (Sigma 2 receptor) of 32.7 nM and a Ki [2] of 2.81 nM. For the same compound, the Ratio Ki [3] was 50 and the Ratio Ki (Cavia porcellus) was 4.3.

Compound COc1ccc2c(CCCN3CCCC[C@@H]3C)cccc2c1 has a Ki [1] of 7.05 nM, a Ki (Sigma 2 receptor) of 104 nM and a Ki [2] of 46.5 nM. The Ratio Ki [3] was 15 and the Ratio Ki (Cavia porcellus) was 6.6.

In the case of CCCN(CCC)CCc1ccc(OC)c(OCCc2ccccc2)c1, the Ki (Sigma 2 receptor) is reported as 212 nM and the Ki [2] is reported as 14.6 nM.

In the case of COc1ccc2c(CCCN3CCC[C@@H](C)C3)cccc2c1, the Ki [1] is reported as 1.35 nM, the Ki (Sigma 2 receptor) is reported as 60.2 nM and the Ki [2] is reported as 19.3 nM. For the same compound, the Ratio Ki [3] was 45 and the Ratio Ki (Cavia porcellus) was 14.

Compound COc1ccc2c(CCCCN3CCCC(C)(C)C3)cccc2c1 has a Ki [1] of 0.36 nM, a Ki (Sigma 2 receptor) of 67.4 nM and a Ki [2] of 1.89 nM. The Ratio Ki [3] was 187 and the Ratio Ki (Cavia porcellus) was 5.3.

Compound COc1ccc2c(c1)CCCC2CCCCN1CCCCC1(C)C (configuration not stated) has a Ki [1] of 6.16 nM, a Ki (Sigma 2 receptor) of 29.5 nM and a Ki [2] of 8.97 nM. The Ratio Ki [3] was 4.8 and the Ratio Ki (Cavia porcellus) was 1.4.

COc1ccc2c(c1)CCCC2CCCN1CCCC(C)(C)C1 (configuration not stated) was tested, and the inhibition [4] was 47%.

In the case of COc1ccc2c(CCCN3CCC(C)(C)CC3)cccc2c1, the Ki [1] is reported as 1.47 nM, the Ki (Sigma 2 receptor) is reported as 26.3 nM and the Ki [2] is reported as 9.04 nM. It also gave a Ratio Ki [3] of 18 and a Ratio Ki (Cavia porcellus) of 6.1.

With COc1ccc2c(c1)CCCC2CCCCN1CCCC(C)(C)C1 (configuration not stated) the inhibition [4] was 31%.

Work on COc1ccc2c(c1)CCCC2CCCN1CCC(C)(C)CC1 (configuration not stated) yielded a Ki [1] of 1.18 nM, a Ki (Sigma 2 receptor) of 31.4 nM and a Ki [2] of 5.39 nM. For the same compound, the Ratio Ki [3] was 27 and the Ratio Ki (Cavia porcellus) was 3.

Work on c1ccc(CCN2CCCCC2)cc1 yielded an inhibition [4] of 5%.

In the case of COc1ccc2c(c1)CCCC2CCCCN1CCCCC1 (configuration not stated), the Ki [1] is reported as 1.01 nM, the Ki (Sigma 2 receptor) is reported as 48.7 nM and the Ki [2] is reported as 3.57 nM. The Ratio Ki [3] was 48, the Ratio Ki (Cavia porcellus) was 3.5 and the inhibition [4] was 47%.

COc1ccc2c(CCCCN3CCCCC3)cccc2c1 showed a Ki [1] of 1.14 nM, a Ki (Sigma 2 receptor) of 151 nM and a Ki [2] of 19.5 nM. It also gave a Ratio Ki [3] of 132 and a Ratio Ki (Cavia porcellus) of 17.

COc1ccc2c(c1)CCCC2CCCN1CCCCC1 (configuration not stated) showed a Ki [1] of 1.2 nM, a Ki (Sigma 2 receptor) of 26.2 nM and a Ki [2] of 17.9 nM. It also gave a Ratio Ki [3] of 22 and a Ratio Ki (Cavia porcellus) of 15.

COc1ccc2c(CCCN3CCCCC3(C)C)cccc2c1 gave a Ki [1] of 1060 nM, a Ki (Sigma 2 receptor) of 94 nM and a Ki [2] of 14.9 nM. It also gave a Ratio Ki [3] of 0.09 and a Ratio Ki (Cavia porcellus) of 0.014.

Work on COc1ccc2c(c1)CCCC2CCCN1CCC(C)CC1 (configuration not stated) yielded a Ki [1] of 1.78 nM, a Ki (Sigma 2 receptor) of 31.4 nM and a Ki [2] of 5.34 nM. It also gave a Ratio Ki [3] of 18 and a Ratio Ki (Cavia porcellus) of 3.

In the case of Cc1ccccc1NC(=N)Nc1ccccc1C, the inhibition [4] is reported as 20%.

Compound COc1ccc2c(CCCCN3CCC(C)CC3)cccc2c1 has a Ki [1] of 0.03 nM, a Ki (Sigma 2 receptor) of 17.9 nM and a Ki [2] of 8.04 nM. It also gave a Ratio Ki [3] of 597 and a Ratio Ki (Cavia porcellus) of 268.

With COc1ccc2c(CCCN3CCCCC3)cccc2c1 the Ki [1] was 7.8 nM, the Ki (Sigma 2 receptor) was 175 nM and the Ki [2] was 37.6 nM. The Ratio Ki [3] was 22 and the Ratio Ki (Cavia porcellus) was 4.8.

COc1ccc2c(CCCCN3CCC(C)(C)CC3)cccc2c1 gave a Ki [1] of 2.25 nM, a Ki (Sigma 2 receptor) of 17.9 nM and a Ki [2] of 1.82 nM. The Ratio Ki [3] was 8 and the Ratio Ki (Cavia porcellus) was 0.8.

Compound COc1ccc2c(CCCN3CCC[C@H](C)C3)cccc2c1 has a Ki [1] of 3.32 nM, a Ki (Sigma 2 receptor) of 59.3 nM and a Ki [2] of 3.41 nM. It also gave a Ratio Ki [3] of 18 and a Ratio Ki (Cavia porcellus) of 1.

CC(C)=CCN1CC[C@]2(C)c3cc(O)ccc3C[C@H]1[C@H]2C [(+)-PENTAZOCINE] was tested, and the Ki [2] was greater than 10000 nM and the inhibition [4] was 35%.

For COc1ccc2c(CCCCN3CCCC[C@@H]3C)cccc2c1, the Ki [1] was 0.5 nM, the Ki (Sigma 2 receptor) was 53.8 nM and the Ki [2] was 7.2 nM. The Ratio Ki [3] was 108 and the Ratio Ki (Cavia porcellus) was 14.

COc1ccc2c(c1)CCCC2CCCCN1CCC(C)(C)CC1 (configuration not stated) was tested, and the Ki [1] was 0.3 nM, the Ki (Sigma 2 receptor) was 17.5 nM and the Ki [2] was 4.11 nM. It also gave a Ratio Ki [3] of 58 and a Ratio Ki (Cavia porcellus) of 14.
